Data as given in ChEMBL document CHEMBL1137433, “Synthesis and antibacterial evaluation of ureides of Baylis-Hillman derivatives” (2006).
≈ marks a conversion by molar mass, not a printed value.

Experiments:
Assay type in all cases: functional
Staphylococcus aureus = experiment: Antibacterial activity against Staphylococcus aureus
Outline: (§1)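 Broth microdilution MIC in Mueller Hinton broth, 96-well plates. Strains from departmental collection, kept on nutrient agar slants at 37 °C, purity checked before testing. Starting inoculum 1–5 · 10³ cells/ml. Plates incubated 24 h at 37 °C in a moist chamber, then absorbance read at 492 nm. MIC taken as 90% growth inhibition relative to growth control.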

Enterococcus faecalis = experiment: Antibacterial activity against Streptococcus faecalis; outline: as §1
Escherichia coli = experiment: Antibacterial activity against Escherichia coli; outline: as §1
Pseudomonas aeruginosa = experiment: Antibacterial activity against Pseudomonas aeruginosa; outline: as §1
Klebsiella pneumoniae = experiment: Antibacterial activity against Klebsiella pneumoniae; outline: as §1

Compound | MIC (Staphylococcus aureus) [µg/mL] | MIC (Enterococcus faecalis) [µg/mL] | MIC (Escherichia coli) [µg/mL] | MIC (Pseudomonas aeruginosa) [µg/mL] | MIC (Klebsiella pneumoniae) [µg/mL]
CCn1cc(C(=O)O)c(=O)c2cc(F)c(N3CCNCC3)cc21 [NORFLOXACIN] | 0.3 (≈ 0.939 µM) | 0.78 (≈ 2.44 µM) | 0.36 (≈ 1.13 µM) | 0.78 (≈ 2.44 µM) | 0.36 (≈ 1.13 µM)
N=c1c(Cc2cccs2)c[nH]c(=O)n1-c1ccc(Cl)cc1 | > 50 | > 50 | > 50 | > 50 | > 50
N#C/C(=C/c1ccccc1Cl)CNC(=O)Nc1ccc(Cl)cc1 | > 50 | > 50 | > 50 | > 50 | > 50
GENTAMICIN SULFATE | 6.25 | 0.78 | 0.02 | 25 | 0.78
N#C/C(=C/c1ccc(Cl)c(Cl)c1)CNC(=O)Nc1ccc(Cl)c(Cl)c1 | 1.56 (≈ 3.76 µM) | 1.56 (≈ 3.76 µM) | 0.78 (≈ 1.88 µM) | 50 (≈ 120 µM) | 1.56 (≈ 3.76 µM)
CCOc1ccc(NC(=O)N(Cc2ccccc2)CC(C#N)C(O)c2ccccc2Cl)cc1 (centres undefined) | > 50 | > 50 | > 50 | > 50 | > 50
N#C/C(=C/c1ccccc1Cl)CNC(=S)Nc1ccccc1 | > 50 | > 50 | > 50 | > 50 | > 50
Cc1ccc(NC(=O)NC/C(C#N)=C\c2ccccc2Cl)cc1Cl | > 50 | > 50 | > 50 | > 50 | > 50
Cc1ccc(-n2c(=O)[nH]cc(Cc3ccccc3Cl)c2=N)cc1Cl | 50 (≈ 139 µM) | 50 (≈ 139 µM) | 50 (≈ 139 µM) | 50 (≈ 139 µM) | > 50
N#C/C(=C/c1ccccc1)CNC(=S)Nc1ccccc1 | 50 (≈ 170 µM) | 50 (≈ 170 µM) | 50 (≈ 170 µM) | 50 (≈ 170 µM) | 50 (≈ 170 µM)
N=c1c(Cc2ccccc2)c[nH]c(=O)n1-c1ccc(Cl)cc1Cl | 50 (≈ 144 µM) | 25 (≈ 72.2 µM) | 50 (≈ 144 µM) | 50 (≈ 144 µM) | 50 (≈ 144 µM)
COC(c1ccccc1)C(C#N)CN(Cc1ccccc1)C(=O)Nc1ccc(Cl)c(Cl)c1 (centres undefined) | 3.12 (≈ 6.66 µM) | 6.25 (≈ 13.3 µM) | 3.12 (≈ 6.66 µM) | 50 (≈ 107 µM) | 3.12 (≈ 6.66 µM)
Cc1ccc(-n2c(=O)[nH]cc(Cc3ccc(Cl)c(Cl)c3)c2=N)cc1Cl | > 50 | 50 (≈ 127 µM) | > 50 | > 50 | 50 (≈ 127 µM)
N=c1c(Cc2cccs2)c[nH]c(=O)n1-c1ccc(Cl)cc1Cl | > 50 | > 50 | 50 (≈ 142 µM) | > 50 | > 50
N#CC(CNC(=O)Nc1ccc(Cl)cc1Cl)C(O)c1ccccc1 (centres undefined) | > 50 | > 50 | > 50 | > 50 | > 50
N=c1c(Cc2ccc(Cl)c(Cl)c2)c[nH]c(=O)n1-c1ccc(Cl)cc1Cl | 3.12 (≈ 7.52 µM) | 3.12 (≈ 7.52 µM) | 3.12 (≈ 7.52 µM) | 25 (≈ 60.2 µM) | 3.12 (≈ 7.52 µM)
N#C/C(=C/c1ccc(Cl)c(Cl)c1)CNC(=O)Nc1ccc(Cl)cc1Cl | > 50 | > 50 | 6.25 (≈ 15.1 µM) | > 50 | > 50
N=c1c(Cc2ccc(Cl)c(Cl)c2)c[nH]c(=O)n1-c1ccc(Cl)c(Cl)c1 | 25 (≈ 60.2 µM) | 25 (≈ 60.2 µM) | 25 (≈ 60.2 µM) | 50 (≈ 120 µM) | 50 (≈ 120 µM)
N#C/C(=C/c1ccccc1Cl)CNC(=O)Nc1ccc(Cl)cc1Cl | > 50 | > 50 | > 50 | > 50 | > 50
N=c1c(Cc2ccccc2Cl)c[nH]c(=O)n1-c1ccc(Cl)cc1Cl | > 50 | > 50 | > 50 | > 50 | 50 (≈ 131 µM)

Compound | MIC (Staphylococcus aureus) [µg/mL] | MIC (Enterococcus faecalis) [µg/mL] | MIC (Escherichia coli) [µg/mL] | MIC (Pseudomonas aeruginosa) [µg/mL] | MIC (Klebsiella pneumoniae) [µg/mL]
N=c1c(Cc2ccccc2)c[nH]c(=O)n1-c1ccc(Cl)c(Cl)c1 | 50 (≈ 144 µM) | 50 (≈ 144 µM) | 50 (≈ 144 µM) | 50 (≈ 144 µM) | 50 (≈ 144 µM)
N=c1c(Cc2ccccc2Cl)c[nH]c(=O)n1-c1ccc(Cl)cc1 | > 50 | > 50 | > 50 | > 50 | > 50
Cc1ccc(NC(=O)NC/C(C#N)=C\c2ccc(Cl)c(Cl)c2)cc1Cl | > 50 | > 50 | > 50 | > 50 | > 50
N#CC(CN(Cc1ccccc1)C(=O)Nc1ccc(Cl)c(Cl)c1)C(O)c1ccccc1 (centres undefined) | > 50 | > 50 | > 50 | > 50 | > 50
Nc1c(Cc2ccccc2)cnc(=S)n1-c1ccccc1 | > 50 | > 50 | > 50 | > 50 | > 50
Nc1c(Cc2ccccc2Cl)cnc(=S)n1-c1ccccc1 | > 50 | 25 (≈ 76.3 µM) | > 50 | > 50 | > 50
N=c1c(Cc2ccc(Cl)c(Cl)c2)c[nH]c(=O)n1-c1ccc(Cl)cc1 | > 50 | > 50 | > 50 | > 50 | > 50
N#CC(CN(Cc1ccccc1)C(=O)Nc1ccc(Cl)cc1)C(O)c1ccccc1 (centres undefined) | 25 (≈ 59.5 µM) | 50 (≈ 119 µM) | 12.5 (≈ 29.8 µM) | 50 (≈ 119 µM) | 50 (≈ 119 µM)
N#C/C(=C/c1cccs1)CNC(=O)Nc1ccc(Cl)cc1 | > 50 | > 50 | > 50 | > 50 | > 50
N#C/C(=C/c1ccccc1)CNC(=O)Nc1ccc(Cl)cc1Cl | > 50 | > 50 | 50 (≈ 144 µM) | > 50 | > 50
N#C/C(=C/c1ccc(Cl)c(Cl)c1)CNC(=S)Nc1ccccc1 | 1.56 (≈ 4.31 µM) | 3.12 (≈ 8.61 µM) | 1.56 (≈ 4.31 µM) | 25 (≈ 69 µM) | 3.12 (≈ 8.61 µM)
Nc1c(Cc2ccc(Cl)c(Cl)c2)cnc(=S)n1-c1ccccc1 | > 50 | 25 (≈ 69 µM) | > 50 | > 50 | 50 (≈ 138 µM)
N#C/C(=C/c1cccs1)CNC(=O)Nc1ccc(Cl)cc1Cl | > 50 | > 50 | > 50 | > 50 | > 50
COC(c1ccccc1)C1CN(Cc2ccccc2)C(=O)N(c2ccc(Cl)c(Cl)c2)C1=N (centres undefined) | 1.56 (≈ 3.33 µM) | 3.12 (≈ 6.66 µM) | 1.56 (≈ 3.33 µM) | 50 (≈ 107 µM) | 3.12 (≈ 6.66 µM)
N#C/C(=C/c1ccccc1)CNC(=O)Nc1ccc(Cl)c(Cl)c1 | > 50 | > 50 | > 50 | > 50 | > 50
N#C/C(=C/c1ccccc1Cl)CNC(=O)Nc1ccc(Cl)c(Cl)c1 | > 50 | > 50 | 1.56 (≈ 4.1 µM) | > 50 | > 50
N#C/C(=C/c1ccc(Cl)c(Cl)c1)CNC(=O)Nc1ccc(Cl)cc1 | > 50 | > 50 | > 50 | > 50 | > 50
N=C1CCNC(=O)N1c1ccc(Cl)cc1Cl | 50 (≈ 194 µM) | 50 (≈ 194 µM) | 25 (≈ 96.9 µM) | 50 (≈ 194 µM) | 50 (≈ 194 µM)
N=c1c(Cc2ccccc2Cl)c[nH]c(=O)n1-c1ccc(Cl)c(Cl)c1 | > 50 | 50 (≈ 131 µM) | 50 (≈ 131 µM) | > 50 | > 50
CC1(C)S[C@@H]2[C@H](NC(=O)[C@H](N)c3ccccc3)C(=O)N2[C@H]1C(=O)O [AMPICILLIN] | 0.09 (≈ 0.258 µM) | 0.02 (≈ 0.0572 µM) |  | 50 (≈ 143 µM) | 0.01 (≈ 0.0286 µM)
